Experimental data as given in ChEMBL document CHEMBL3046326, “Screening of dialkoxybenzenes and disubstituted cyclopentene derivatives against the cabbage looper, Trichoplusia ni, for the discovery of new feeding and oviposition deterrents” (J Agric Food Chem, 2007).

Legend:
[1] = system: Trichoplusia ni; test: Toxicity against third-instar larval stage of Trichoplusia ni (cabbage looper) assessed as mortality measured after 24 hr by contact toxicity bioassay; assay type: functional
How it was run: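 Third-instar larvae were hand-sprayed directly with test solutions in filter-paper-lined Petri dishes, then moved to dishes holding a small piece of artificial diet. Mortality was recorded at 24 h.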

[2] = system: Trichoplusia ni; test: Feeding deterrent activity against freshly molted third-instar larval stage of Trichoplusia ni (cabbage looper), Trichoplusia ni at 50 ug/cm'2 after 3 to 5 hr by leaf disk choice bioassay; assay type: functional
How it was run: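 Leaf disk choice with freshly molted third instar larvae starved 4–5 h. One disk was painted on each side with 10 µL solution giving 50 µg/cm², the other with carrier solvent. Twenty-five larvae per treatment, stopped at ~50% control disk consumption (3–5 h). Deterrence = [(C − T)/(C + T)] × 100 from consumed areas; mean ± SE, Tukey's test p < 0.05.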

[3] = system: Trichoplusia ni; test: Toxicity against third-instar larval stage of Trichoplusia ni (cabbage looper) assessed as mortality at 0.25% measured after 24 hr by contact toxicity bioassay; assay type: functional
How it was run: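 Third-instar larvae were sprayed directly with test solution at 0.25% in filter-paper-lined Petri dishes. They were then moved to dishes holding a small piece of artificial diet. Mortality was scored 24 h after spraying. The test applied only to compounds giving >50% feeding deterrence at 50 µg/cm².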

[4] = system: Trichoplusia ni; test: Feeding deterrent activity against freshly molted third-instar larval stage of Trichoplusia ni (cabbage looper) after 3 to 5 hr by leaf disk choice bioassay; assay type: functional, organism-based
How it was run: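 Choice test: freshly molted third instar larvae, starved 4–5 h, offered two leaf disks, one painted on each side with 10 µL test solution and one with carrier solvent only. Twenty-five larvae per treatment. Ended when ~50% of the control disk was eaten (normally 3–5 h). Consumed areas measured. DC50 derived by linear regression of at least four concentrations (3.12–25 µg/cm²).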

[5] = system: Trichoplusia ni; test: Oviposition deterrent activity against adult female Trichoplusia ni (cabbage looper) moths introduced along with male moths into oviposition cage containing compound pretreated cabbage leaves assessed as eggs laying on the leaf disks at 0.25% after 48 hr by oviposition choice bioassay; assay type: functional
How it was run: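 Choice test with moths from larvae reared on normal diet from neonate to pupation. Pupae were sexed and held separately until emergence. Cabbage leaves were treated with test substance at 0.25% or left as control, and eggs per leaf were counted after 48 h. ODI = [(C − T)/(C + T)] × 100 from egg numbers on control and treated leaves.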

[6] = system: Helicoverpa zea; test: Larvicidal activity against Helicoverpa zea (corn earworm) assessed as growth inhibition at 3 mM/kg relative to control by chronic feeding bioassay; assay type: functional; details: read-out: GI

CCCOc1ccc(OCC)cc1 [4-ETHOXY-1-PROPOXYBENZENE]
LC50 [1]: 0.03% | Activity [2]: 53.4% | mortality [3]: 96.8% | DC50 [4]: 23.4 microg/cm2 | Activity [5]: 56.6%

CCCCCOc1ccc(OCC)cc1 [1-ethoxy-4-pentoxybenzene]
LC50 [1]: 0.03% | Activity [2]: 90.7% | mortality [3]: 96.8% | DC50 [4]: 23.4 microg/cm2 | Activity [5]: 56.6%

C=C1C(=O)O[C@@H]2[C@H]1CC[C@H](C)[C@]1(O)C=CC(=O)[C@@]21C [PARTHENIN]
inhibition of growth at 3000 µM [6]: 59%

CCOc1ccc(OC)cc1 [1-methoxy-4-ethoxybenzene]
LC50 [1]: 0.03% | Activity [2]: 80.2% | mortality [3]: 23.3% | DC50 [4]: 34.6 microg/cm2 | Activity [5]: 6%

CCCCOc1ccccc1OCCCC [1,2-DIBUTOXYBENZENE]
Activity [2]: 56.4% | mortality [3]: 10% | DC50 [4]: 43.8 microg/cm2 | Activity [5]: 19.6%

CCCCCOc1ccc(OCCCC)cc1 [1-butyloxy-4-pentoxybenzene]
Activity [2]: 83.4% | mortality [3]: 58.1% | DC50 [4]: 14.5 microg/cm2 | Activity [5]: 50.1%

C=CCOc1ccccc1OCCC [1-allyloxy-2-propoxybenzene]
Activity [2]: 67.8% | mortality [3]: 23.3% | DC50 [4]: 30 microg/cm2 | Activity [5]: 66.7%

CCCOCC[C@@H]1CC=C[C@@H]1OCCC (racemic)
Activity [2]: 66.7% | mortality [3]: 37.5% | DC50 [4]: 32.6 microg/cm2 | Activity [5]: 41.8%

CCCCCOc1ccccc1OCCCC [1-butoxy-2-pentoxybenzene]
Activity [2]: 98% | mortality [3]: 6.7% | DC50 [4]: 16.8 microg/cm2 | Activity [5]: 28.7%

CCCCOc1ccc(OC)cc1 [1-butyloxy-4-methoxybenzene]
Activity [2]: 83.4% | mortality [3]: 58.1% | DC50 [4]: 14.5 microg/cm2 | Activity [5]: 50.1%

CCCCOc1ccccc1OCC [1-ethoxy-2-butoxybenzene]
Activity [2]: 71% | mortality [3]: 6.7% | DC50 [4]: 24.1 microg/cm2 | Activity [5]: 28.7%

CCOc1cccc(OCCC(C)C)c1 [1-isopentyloxy-3-ethoxybenzene]
Activity [2]: 82.6% | mortality [3]: 20.8% | DC50 [4]: 19.8 microg/cm2 | Activity [5]: 35.7%

CCCOc1ccccc1OCC [1-ethoxy-2-propoxybenzene]
Activity [2]: 71% | mortality [3]: 6.7% | DC50 [4]: 24.1 microg/cm2 | Activity [5]: 28.7%

CCCCOc1ccccc1OCCC(C)C [1-isopentoxy-2-butoxybenzene]
Activity [2]: 66.9% | mortality [3]: 10% | DC50 [4]: 32.5 microg/cm2 | Activity [5]: 29.4%

CCCCCOc1cccc(OCCCC)c1 [1-butyloxy-3-pentoxybenzene]
Activity [2]: 84.1% | mortality [3]: 30% | DC50 [4]: 14.4 microg/cm2 | Activity [5]: 25.9%

CCOc1ccc(OCC)cc1 [1,4-DIETHOXYBENZENE]
LC50 [1]: 0.03% | Activity [2]: 80.8% | mortality [3]: 100% | DC50 [4]: 25.9 microg/cm2 | Activity [5]: 74.7%

COc1ccc(OCCC(C)C)cc1 [1-isopentyloxy-4-methoxybenzene]
Activity [2]: 100% | mortality [3]: 18.8% | DC50 [4]: 5.8 microg/cm2 | Activity [5]: 22.9%

CC(C)CCOc1ccccc1OCCC(C)C [1,2-DIISOPENTOXYBENZENE]
Activity [2]: 69.9% | mortality [3]: 40% | DC50 [4]: 19.6 microg/cm2 | Activity [5]: 11.5%

CCCCOc1cccc(OC)c1 [1-butyloxy-3-methoxybenzene]
Activity [2]: 84.1% | mortality [3]: 30% | DC50 [4]: 14.4 microg/cm2 | Activity [5]: 25.9%

C=CCOc1ccc(OCC)cc1 [1-allyloxy-4-ethoxybenzene]
Activity [2]: 82.4% | mortality [3]: 10% | DC50 [4]: 27.9 microg/cm2 | Activity [5]: 5.4%

CCOc1cccc(OC)c1 [1-methoxy-3-ethoxybenzene]
Activity [2]: 54.8% | mortality [3]: 16.7% | DC50 [4]: 61.5 microg/cm2 | Activity [5]: 70.2%

CCCCCOc1ccccc1OCCC [1-propoxy-2-pentoxybenzene]
Activity [2]: 100% | mortality [3]: 13.8% | DC50 [4]: 19.4 microg/cm2 | Activity [5]: 31.7%

CCCOc1ccc(OCCC)cc1 [1,4-DIPROPOXYBENZENE]
Activity [2]: 96% | mortality [3]: 22.6% | DC50 [4]: 20.3 microg/cm2 | Activity [5]: 11.8%

CCOc1ccc(OCCC(C)C)cc1 [1-isopentyloxy-4-ethoxybenzene]
Activity [2]: 100% | mortality [3]: 18.8% | DC50 [4]: 5.8 microg/cm2 | Activity [5]: 22.9%

CCCCOc1cccc(OCCC)c1 [1-butyloxy-3-propoxybenzene]
Activity [2]: 84.1% | mortality [3]: 30% | DC50 [4]: 14.4 microg/cm2 | Activity [5]: 25.9%

CCCCOc1ccc(OCCC)cc1 [1-butyloxy-4-propoxybenzene]
Activity [2]: 83.4% | mortality [3]: 58.1% | DC50 [4]: 14.5 microg/cm2 | Activity [5]: 50.1%

C=CCOc1ccccc1OC [1-allyloxy-2-methoxybenzene]
Activity [2]: 67.8% | mortality [3]: 23.3% | DC50 [4]: 30 microg/cm2 | Activity [5]: 66.7%

CCCCCOc1cccc(OCC)c1 [1-ethoxy-3-pentoxybenzene]
Activity [2]: 69.8% | mortality [3]: 20% | DC50 [4]: 26.5 microg/cm2 | Activity [5]: 14.3%
